Test results from article PMC11673187 (JACS Au, 2024).
Values belong to the substance of their own block, whether it stands above or below them.

What was measured:
[1] = system: Nbs bearing click handles (Nb6EPEG4DBCO and NbALFAbiotinN3); assay: Assessment of click chemistry; settings: Gly vs Ahx linker; azide vs alkyne pairing; S4A-C
Method in brief: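 Click cross-linking run at room temperature in TBS with 10 µM of each nanobody bearing a click handle (DBCO or azide), with or without equimolar dimeric template peptide. Quenched with 500 µM GGG-Lys(azide) peptide, then denatured in Laemmli buffer with 100 mM DTT at 95 °C. Products resolved on 15% polyacrylamide gels and stained. High-MW cross-linked band quantified by densitometry, normalized to a control quenched at T = 0.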

PTHR1 [2] = biological target: T1, PTHR1 (Homo sapiens, UniProt Q03431); assay: PTHR1-mediated signaling via Gαs/cAMP; type: cell-based; settings: DPahx 300 nM with various concentrations of Nb-PTH conjugates; Figure 3D, S8
T1 sequence (Q03431 27-593): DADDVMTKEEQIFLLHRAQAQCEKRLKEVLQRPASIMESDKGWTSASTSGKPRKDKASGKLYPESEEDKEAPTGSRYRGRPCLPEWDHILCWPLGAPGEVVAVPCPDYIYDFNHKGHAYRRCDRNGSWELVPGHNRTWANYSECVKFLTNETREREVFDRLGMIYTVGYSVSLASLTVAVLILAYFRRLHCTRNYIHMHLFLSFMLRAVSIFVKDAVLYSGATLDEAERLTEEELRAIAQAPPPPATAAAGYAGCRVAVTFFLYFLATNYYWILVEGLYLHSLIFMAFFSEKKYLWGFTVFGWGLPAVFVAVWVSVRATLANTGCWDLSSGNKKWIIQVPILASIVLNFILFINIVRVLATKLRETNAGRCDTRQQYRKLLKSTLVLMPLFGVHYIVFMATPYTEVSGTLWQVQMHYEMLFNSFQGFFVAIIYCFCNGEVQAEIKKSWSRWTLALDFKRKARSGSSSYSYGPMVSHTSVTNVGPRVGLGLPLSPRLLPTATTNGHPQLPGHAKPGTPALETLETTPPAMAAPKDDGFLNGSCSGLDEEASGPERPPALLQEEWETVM
Method in brief: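 HEK293 cells stably expressing PTHR1 and a cAMP luminescence reporter, grown in DMEM with 10% FBS and Pen-Strep, mycoplasma-free. Varying concentrations of the complementary azide and DBCO nanobody–PTH fragment conjugates added with or without 300 nM dimeric peptide. Luminescence normalized to the maximum for the conjugate pair alone; technical replicates in a representative experiment.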

PTHR1 [3] = biological target: T1, PTHR1; settings: fragments of PTH1–34; cited from earlier work
[4] = metal-free, absence of proximity enforcing conditions; cited from earlier work

Substance: CQADQEAKELARQISGSRLEEELRRRLTE [DPgly]
- cross-linking kinetics [1]: no major differences observed

- DP-potentiated activation of PTHR1 (PTHR1 [2]): DP-potentiated activation of PTHR1
Substance: CQADQEAKELARQISZSRLEEELRRRLTE [DPahx]
- cross-linking kinetics [1]: no major differences observed

Substance: PTH12–34: fragment of PTHR1 agonist peptide PTH1–34 (GKHLNSMERVEWLRKKLQDVHNF; Parathyroid hormone; UniProt P01270 43-65, looked up, fragment)
- activity of PTHR1 agonist fragments (PTHR1 [3]): weakly active or inactive

Substance: dibenzylcyclooctyne [DBCO]
- DBCO-azide cycloaddition rate [4]: ~1 M^–1S^1–
